Compound activity (PubChem BioAssay)
FAS-TE inh: inhibitors of human fatty acid synthase thioesterase domain; P49327; recombinant FAS-TE, OMFH fluorogenic substrate, fluorescence endpoint; inhibition, % at 15 µM; 0.67% of 360,000 active;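 active = compounds whose normalised, plate-corrected inhibition of enzyme fluorescence in the single-dose primary screen is 50% or more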
Rtt109 HAT inh: C. albicans Rtt109 histone acetyltransferase inhibition; Q5AAJ8; purified Rtt109/Vps75, ThioGlo CoA-SH fluorescence, 4 h; inhibition, % at 34.9 µM; 0.16% of 330,000 active; AID 540336;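 active = inhibition of at least 50% in every replicate; inconclusive = best replicate reaches 50% inhibition but some replicates fall short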
HDAC3 inh: human HDAC3 inhibition. O15379. recombinant HDAC3, fluorogenic peptide/trypsin coupled, fluorescence. inhibition, % at 8.3 µM. 0.15% of 320,000 active; in the data active = inhibition above about 26%, passing the limit was not always enough; inconclusive = no clear call, values can overlap the other calls
UCH37 DUB inh: blocks the human deubiquitinase UCH37. Q9Y5K5. purified proteasome/UCH37, Ub-AMC cleavage fluorescence. inhibition, % (concentration not given with the values). 0.33% of 330,000 active. AID 588478;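 active = mean inhibition over replicate wells above about 20%, limit read from the data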
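Schedule: 30 min plus 25 min, room temperature / Material: human UCH37 within purified proteasomes / Technique: AMC fluorescence intensity at 355/460 nm / Buffer or medium: pH 7.4 Tris-HCl (50 mM) with ovalbumin, ATP-MgCl2, DTT / Controls: wells without proteasome as full block, compound-free enzyme plus substrate as uninhibited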
ALR inh: inhibitors of human sulfhydryl oxidase ALR | purified ALR, DTT oxidation, H2O2 HRP-luminol luminescence | 3.8% of 290,000 active | inhibition, % (concentration not given with the values);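 active = mean replicate inhibition above about 79%, with every replicate also reaching it, limit read from the data; inconclusive = only one of the two criteria met; inactive = mean below limit and not every replicate reaching it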
Target sequence (P55789 whole entry, looked up): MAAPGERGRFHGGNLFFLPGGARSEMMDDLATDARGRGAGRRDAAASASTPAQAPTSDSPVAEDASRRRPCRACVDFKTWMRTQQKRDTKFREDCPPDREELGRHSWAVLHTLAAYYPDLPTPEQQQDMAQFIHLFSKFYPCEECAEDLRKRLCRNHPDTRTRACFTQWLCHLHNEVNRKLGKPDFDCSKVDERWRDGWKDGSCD
M18AAP inhibitor: blocks P. falciparum M18 aspartyl aminopeptidase; recombinant PfM18AAP, H-Glu-NHMec fluorogenic cleavage; inhibition, % at 7.35 µM; 1.2% of 290,000 active; AID 1822;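 active = inhibition above the campaign mean inhibition over all tested compounds plus 3 SD, cut at about 28% in these data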
Numbers stand for hits; . = inactive; ? = inconclusive; / = not tested or not shown. Only some compounds are listed: those with a hit (about 4.6% of all), similar ones and a draw of the others.

SMILES | FAS-TE inh | Rtt109 HAT inh | HDAC3 inh | UCH37 DUB inh | ALR inh | M18AAP inhibitor
CCc1ccc(NC(=O)CSc2nc(=O)n(CCCN3CCOCC3)c3c2CCCC3)cc1 | . | . | . | . | 98 | /
O=C(Cn1cnc2ccccc21)NN=Cc1ccccc1[N+](=O)[O-] | / | / | / | . | / | /
O=C(CCc1ccccc1)N1CCN(c2ccc(F)cc2)CC1 | . | . | . | . | 86 | .
CC(C)C[C@H](N)c1nnc(S(=O)(=O)Cc2cccc(F)c2)o1 | . | . | . | . | . | .
O=C(NNC(=S)NC(=O)c1ccccc1)c1cccc([N+](=O)[O-])c1 | . | . | . | . | 98.0 | .
Cc1nnc(NN=Cc2cccs2)[nH]c1=O | / | / | / | . | / | /
ON=C1CCSc2ccccc21 | / | / | / | . | / | /
CCNC(=O)CC(C)=NNC(=O)C(=O)Nc1ccc(CC)cc1 | / | / | / | . | / | /
COc1c(Cl)cc(C(=O)NN)cc1Cl | . | . | . | . | 89 | .
CC(C)(C)NC(=O)CSc1nc(Cc2ccccc2)nc2ccccc12 | . | . | . | . | 98 | .
CCOc1cc(/C=C2\CCCC(C(=O)C(F)(F)F)=C2O)ccc1O | . | . | 34.8 | . | . | .
O=S(=O)(c1ccc(NC(=S)NN=Cc2c3ccccc3cc3ccccc23)cc1)N1CCOCC1 | / | / | / | . | / | /
CCOC(=O)c1c(C)nc2ccccc2c1-c1ccccc1 | . | . | . | . | . | .
CN(O)/C=C1\C(=O)Nc2ccccc21 | . | . | . | . | ? | .
Cc1ccc(C=NNC(=O)C(=O)NN=Cc2ccc(C)o2)o1 | / | / | / | . | / | /
CCOC(=O)N1CCC(NC(=O)CS(=O)Cc2nc(-c3ccc(OC)c(OC)c3)oc2C)CC1 (centres undefined) | . | . | . | . | 100 | .
Cc1c(CCC(=O)O)c(=O)oc2cc3occ(-c4ccc(F)cc4)c3cc12 | . | . | . | . | 97 | .
O=C1CCCC(=NNC(=O)COc2ccc(Cl)cc2)C1 | / | / | / | . | / | /
COc1ccc(N2CC(NC(=O)Nc3ccccc3)CC2=O)cc1 (centres undefined) | . | . | . | . | . | .
CCN1C(=O)/C(=C\N(C)C)SC1=NS(=O)(=O)c1ccc(C)cc1 | / | / | / | . | / | /
CCOc1ccccc1/C=N/n1c(COc2ccccc2)n[nH]c1=S | . | . | . | / | . | 31
COc1cccc(CNc2nccs2)c1O | . | . | . | . | 88 | .
Cc1ccc(NC(=O)CCC(=O)N/N=C/c2ccc(O)cc2)cc1 | . | . | . | / | 95 | .
O=C(O)c1cc(S(=O)(=O)Nc2ccc3oc(=O)sc3c2)ccc1O | / | / | . | . | . | 50.9
CS(=O)(=O)C1=NN2C(=N)/C(=C\c3ccc(OC(=O)c4ccco4)cc3)C(=O)N=C2S1 | . | 56.6 | . | . | . | .
SMILES | FAS-TE inh | Rtt109 HAT inh | HDAC3 inh | UCH37 DUB inh | ALR inh | M18AAP inhibitor
O/N=C\c1ccc(-c2ccccc2)o1 | . | . | . | / | 78 | .
O=C(Cn1cncn1)NN=Cc1cc([N+](=O)[O-])ccc1O | / | / | / | . | / | /
CN(C)c1ccc(C2Nc3ccccc3C(=O)N2CCCN2CCOCC2)cc1 (centres undefined) | . | . | . | . | 99 | .
O=C1CCCCN1CC(=O)N1CCCC(Nc2ccc(F)cc2)C1 (centres undefined) | . | . | . | . | 90.8 | .
CS(=O)(=O)C1=NSC2=NC(=O)/C(=C\c3ccc(OC(=O)c4ccco4)cc3)C(=N)N21 | / | / | 35.3 | / | . | .
COc1cccc(-c2csc(N3CCN(CC(=O)Nc4ccc5c(c4)OCO5)CC3)n2)c1 | . | . | . | . | / | .
Cc1cc(C)nc(SCc2ccc(C(=O)NN=Cc3ccccc3C(=O)O)cc2)n1 | / | / | / | . | / | /
CCOC(=O)COc1cccc2c(=O)n(CC(=O)N3CCCCC3)ccc12 | . | . | . | . | / | .
Cc1cc(NC(=O)c2ccccc2)c(Cl)cc1N | . | . | / | . | / | .
CCOC(=O)c1ccc(NC(=O)N2CCOCC2)cc1 | . | . | . | . | . | .
CCN(CC)c1ccc(C2NC(=O)NC(C)=C2C(=O)Nc2ccccc2)cc1 (centres undefined) | . | . | . | . | 99 | .
Cc1ccc(C=Nn2c(-c3ccc(Cl)cc3)n[nH]c2=S)o1 | / | / | / | . | / | /
